The test system of series [1] is LoVo. Nature of the series: Anticancer activity against human LoVo cells xenografted mouse at 50 mg/kg, po administered 20 days measured on day 21 relative to control. It is filed as functional. In short, it runs like this:
(§1)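 Female athymic nu/nu mice were given 1×10^7 LoVo cells SC in the flank. Cells were cultured in RPMI with 10% FBS. At 90–120 mg tumour mass (day zero), mice were randomised 5 per group. Tumour mass was calculated as (length×width²)/2 every 7 days and expressed as relative growth versus day zero, treated versus control. Student t-test was run on log relative growth, with significance at p≤0.05.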

Series [2] can be described thus: Plasma concentration in mouse at 50 mg/kg, po after 1 hr. It is filed as ADME, organism-based. On the set-up: dose 50 mg/kg, route oral. In short, it runs like this: (§2)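 Nude mice were dosed orally at 50 mg/kg. Blood was sampled at 1 and 4 h, and plasma levels were reported in […].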
For series [3], the system named is HCT-116. The experiment in a line: Antiproliferative activity against p21+/+ human HCT116 cells. Format: functional, cell-based.
Series [4] has as its system LoVo. Nature of the series: Antiproliferative activity against human LoVo cells. Format: functional, cell-based.
The test system of series [5] is HT-29. Nature of the series: Antiproliferative activity against human HT-29 cells. Format: functional, cell-based.
Series [6] has as its system LoVo. The experiment in a line: Anticancer activity against human LoVo cells xenografted mouse at 30 mg/kg, po administered 20 days measured on day 21 relative to control. It is filed as functional. The method in brief: as §1
In general terms: In xenograft studies the graft and the host belong to different species.

Series [7] deals with SW-620. Nature of the series: Antiproliferative activity against human SW620 cells. Format: functional, cell-based.
Series [8] in a line: Binding affinity to tubulin. In short, it runs like this: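 Binding was read by the fluorescence change of compound and tubulin tryptophan residues on binding, using unlabelled tubulin with intrinsic tryptophan fluorescence as reporter. KD was derived from this signal.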
Series [9] can be described thus: Plasma concentration in mouse at 50 mg/kg, po after 4 hrs. Format: ADME, organism-based. More on the design: dose 50 mg/kg, route oral. The method in brief: as §2
Series [10] can be described thus: Antiproliferative activity against p21-/- human 80S14 cells. Format: functional, cell-based.
Series [11] deals with DLD-1. The experiment in a line: Antiproliferative activity against human DLD1 cells. It is filed as functional, cell-based.
Series [12] can be described thus: Induction of oligomerization of tubulin.

Active and inactive are the calls of the source. The rule behind the calls is not given here.

In general, T/C refers to the ratio of treated to control. One may read the IC50 as the concentration that gives 50% inhibition. For orientation: Kd means the equilibrium constant for the complex coming apart. Regarding `CC(C)CC(=O)Nc1cc(-c2ccnc3c(C(=O)c4cccs4)cnn23)ccc1F`, the T/C in [1] worked out at 24%; in series [6] it was 57%. Further, the concentration at 1 h in series [2] worked out at 110 ng/mL. For the same compound, the IC50 in [3] was 3200 nM; in series [4] it was 15 nM; in series [5], 16 nM; in [7] it was 15 nM; in [10], 89 nM; in series [11], 16 nM. In series [8], this compound displayed a Kd of 2500 nM. In series [9], the concentration at 4 h worked out at 40 ng/mL. The result in [12] was inactive.

Regarding `C/C=C/CNc1cccc(-c2ccnc3c(C(=O)c4cccs4)cnn23)c1`, the results for the half-inhibitory concentration (IC50) in series [3] and in series [10] were 3800 nM and 430 nM, respectively.

Regarding `CC(C)OC(=O)Nc1cccc(-c2ccnc3c(C(=O)c4cccs4)cnn23)c1`, in series [10], the IC50 was 51 nM.

On to `CC(C)CC(=O)Nc1cccc(-c2ccnc3c(C(=O)c4cccs4)cnn23)c1`, for which binding in series [8] was characterised by a dissociation constant (Kd) of 4300 nM. Also, in series [10], the IC50 came out at 140 nM. In series [12], the outcome was inactive.

As to `CC(C)CC(=O)Nc1ccc(Cl)c(-c2ccnc3c(C(=O)c4cccs4)cnn23)c1`, the IC50 was 20000 nM in series [3] and 2800 nM in [10].

On to `CC(C)CC(=O)Nc1ccc(-c2ccnc3c(C(=O)c4cccs4)cnn23)s1`, for which the half-maximal inhibitory concentration (IC50) in series [3] was more than 20000 nM; in series [4], 680 nM; in series [5] it was 670 nM; in series [7], 760 nM; in series [10], 2000 nM; in series [11], 620 nM.

Consider `CC(C)CCNc1cccc(-c2ccnc3c(C(=O)c4cccs4)cnn23)c1`, for which the IC50 in series [3] was 5700 nM; in series [4], 81 nM; in series [5], 450 nM; in series [7], 110 nM; in [10], 770 nM; in series [11], 120 nM.

Take `Cc1ccc(-c2ccnc3c(C(=O)c4cccs4)cnn23)cc1NC(=O)CC(C)C`: the results for the IC50 in series [3] and in series [10] were 9200 nM and 1000 nM, respectively.

For `CC(C)CC(=O)Nc1cc(-c2ccnc3c(C(=O)c4cccs4)cnn23)cs1`, the IC50 in series [3] is more than 20000 nM; in series [10], 7800 nM.

`O=C(NC1CCCC1)c1cccc(-c2ccnc3c(C(=O)c4cccs4)cnn23)c1`: the IC50 was found to be 6800 nM in [3] and 390 nM in [10].

Regarding `CC(C)NC(=O)c1cccc(-c2ccnc3c(C(=O)c4cccs4)cnn23)c1`, the IC50 in series [3] is more than 13000 nM; in series [10], 680 nM.

On to `CC(C)CNC(=O)c1cccc(-c2ccnc3c(C(=O)c4cccs4)cnn23)c1`, for which the IC50 amounted to 5700 nM in [3]; 150 nM in series [4]; 150 nM in [5]; 150 nM in series [7]; 400 nM in [10]; 60 nM in [11].

Regarding `CC(CC(=O)Nc1cc(-c2ccnc3c(C(=O)c4cccs4)cnn23)ccc1F)C(F)(F)F` (stereo unspecified), the IC50 in series [3] turned out to be 2500 nM; in series [10] it was 120 nM.

Consider `CC(C)NC(=O)Nc1cc(-c2ccnc3c(C(=O)c4cccs4)cnn23)ccc1F`, for which the concentration at 1 h in [2] was 14 ng/mL. Moreover, the IC50 in series [3] is 5300 nM; in series [4] it was 11 nM; in series [5], 17 nM; in series [7], 12 nM; in [10], 41 nM; in [11], 19 nM. In [9], this compound gave a concentration at 4 h of 8 ng/mL.

With `CC(C)(C)CCNc1cccc(-c2ccnc3c(C(=O)c4cccs4)cnn23)c1`, the concentration for half-maximal inhibition (IC50) came to 4800 nM in [3] and 550 nM in series [10].

`CC(C)NC(=O)Nc1cccc(-c2ccnc3c(C(=O)c4cccs4)cnn23)c1` gave an IC50 in series [10] of 89 nM.

For the compound `O=C(Nc1ccccc1)c1cccc(-c2ccnc3c(C(=O)c4cccs4)cnn23)c1`, the IC50 in series [3] came out at 5100 nM; in [10] it was 310 nM.

On to `CC(C)CC(=O)Nc1cncc(-c2ccnc3c(C(=O)c4cccs4)cnn23)c1`, for which the values for the IC50 in series [3] and in [10] were more than 2600 nM and 7600 nM, respectively.

Turning to `CC(C)(C)CC(=O)Nc1cc(-c2ccnc3c(C(=O)c4cccs4)cnn23)ccc1F`, the IC50 in series [3] was 3700 nM; in series [10], 190 nM.

With `CCCCNC(=O)c1cccc(-c2ccnc3c(C(=O)c4cccs4)cnn23)c1`, the IC50 in series [3] worked out at 5300 nM; in series [10], 340 nM.

As to `CC(C)CC(=O)Nc1cc(-c2ccnc3c(C(=O)c4cccs4)cnn23)ccc1Cl`, the IC50 is 8800 nM in series [3] and 430 nM in series [10].

Consider `COc1ccc(-c2ccnc3c(C(=O)c4cccs4)cnn23)cc1NC(=O)CC(C)C`, for which the values for the IC50 in series [3] and in series [10] were 19000 nM and 6400 nM, respectively.

(Values after ChEMBL document CHEMBL1152747, “Synthesis, SAR study and biological evaluation of novel pyrazolo[1,5-a]pyrimidin-7-yl phenyl amides as anti-proliferative agents” (Bioorg Med Chem, 2009).)
